S1P4 ag – activates the human S1P4 receptor; activation, % at 4.98 µM; 220,000 compounds, 0.35% hits; O95977; S1P4-expressing cell line, agonist reporter assay; in the data active means activation above about 11%;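 further: 0% = DMSO vehicle and 100% = reference agonist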
NPY-Y2 PAM-ag – potentiators or agonists of human neuropeptide Y receptor Y2; P49146; cells expressing NPY-Y2, potentiator/agonist read-out; activation, % at 3.6 µM; 220,000 compounds, 0.45% hits; AID 1359; in the data active means activation above about 27%;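 further: cells stimulated with NPY near EC25 plus isoproterenol at EC100; 0% = vehicle plus submaximal agonist and 100% = vehicle plus saturating agonist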
Target sequence (P49146 whole entry, looked up): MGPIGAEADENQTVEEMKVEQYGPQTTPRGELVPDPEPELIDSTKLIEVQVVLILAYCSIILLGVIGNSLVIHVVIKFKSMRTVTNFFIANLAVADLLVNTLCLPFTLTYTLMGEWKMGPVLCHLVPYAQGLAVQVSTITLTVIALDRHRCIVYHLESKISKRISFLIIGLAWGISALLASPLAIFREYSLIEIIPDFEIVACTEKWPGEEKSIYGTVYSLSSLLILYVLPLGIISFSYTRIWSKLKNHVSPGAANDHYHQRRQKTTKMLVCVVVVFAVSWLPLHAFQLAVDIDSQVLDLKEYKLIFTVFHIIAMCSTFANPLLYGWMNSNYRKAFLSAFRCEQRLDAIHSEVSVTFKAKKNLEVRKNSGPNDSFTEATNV
S1P4 antagonist – antagonists of human S1P4 receptor. inhibition, % at 4.98 µM. 220,000 compounds, 0.26% hits. O95977. AID 1510. S1P4-expressing cells, antagonist mode, reporter read-out; in the data active means inhibition above about 29%;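 further: 0% = wells stimulated with agonist and 100% = vehicle wells without agonist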
NPY-Y1 PAM-ag – potentiators or agonists of human neuropeptide Y receptor Y1; P25929; activation, % at 3.6 µM; AID 1304; NPY-Y1 expressing cells, potentiator/agonist activation; 220,000 compounds, 0.37% hits; in the data active means activation above about 33%, passing the limit was not always enough;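 further: cells stimulated with NPY at EC10 then isoproterenol at EC100; 0% = low agonist plus stimulus and 100% = saturating agonist plus stimulus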
NPY Y1 blocker – blocks the human neuropeptide Y Y1 receptor; inhibition, % at 3.6 µM; P25929; HEK293-CNG Y1 cells, membrane potential fluorescence; NPY at EC95, then isoproterenol; 200,000 compounds, 1% hits;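 active means inhibition above the campaign mean inhibition of all tested compounds plus 3 SD, cut at about 20% in these data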;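 further: 0% = DMSO wells given NPY plus isoproterenol and 100% = isoproterenol alone without NPY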
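Material: HEK293 cells with Y1 receptor plus CNG channel; times: compound incubation 1 h at room temperature, readout 45 min post-stimulation; signal: fluorescence, membrane potential probe; read-out basis: fluorescence ratio normalized to % inhibition between controls; benchmarks: full-block control isoproterenol-only wells, zero-block control NPY plus isoproterenol wells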
NPY Y2 blocker – antagonists of human neuropeptide Y receptor Y2 | P49146 | NPY-Y2 expressing cells, antagonist mode | inhibition, % at 2.7 µM | 140,000 compounds, 0.99% hits;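 further: 0% = vehicle with agonist challenge and 100% = reference antagonist with challenge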
NPY-Y1 ant conf – human NPY-Y1 antagonism, confirmation. shares compounds with NPY Y1 blocker. HEK293-CNG NPY-Y1, membrane potential fluorescence, cAMP; NPY challenge against isoproterenol-raised cAMP. 1,200 compounds, 21% hits. AID 1254. inhibition, % at 3.6 µM; in the data active means inhibition above about 20%;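 further: 0% = vehicle with agonist plus stimulus and 100% = stimulus alone without agonist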
NPY2 antag ctr – human NPY-Y2 antagonism in NPY-Y1 counter-screen; 1,200 compounds, 28% hits; shares compounds with NPY Y1 blocker; inhibition, % at 3.6 µM; HEK293 NPY-Y2 CNG membrane potential fluorescence; cells given NPY, then isoproterenol;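 further: 0% = DMSO with agonist challenge and 100% = reference antagonist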
Active calls of the source: *; x = no result given; ! = not active in a repeat. An excerpt weighted towards active compounds, which were near 2.4% of everything screened. Unless noted, no stated cut-off is given here; in the data, active means inhibition above about 17%; inactive means the rest.

SMILES | S1P4 ag | NPY-Y2 PAM-ag | S1P4 antagonist | NPY-Y1 PAM-ag | NPY Y1 blocker | NPY Y2 blocker | NPY-Y1 ant conf | NPY2 antag ctr
O=C(Nc1ccccc1)c1cc2ccc3ccccc3c2s1 | 0 | -8 | 1 | 2 | x | x | x | x
CCN(c1ccc(NC(=O)COC(=O)CCC(=O)c2ccc(F)cc2)cc1)C(C)C | -2 | -22 | -6 | -21 | 1 | 4 | x | x
O=C(NC1CCCC1)C(c1ccccc1F)N(C(=O)Cc1cccs1)c1ccc2c(c1)OCCO2 (configuration not stated) | -1 | 5 | -21 | -8 | 20* | 8 | 10 | 8
CCOC(=O)c1sc2nc(CSc3ccccc3)nc(NCCN(C)C)c2c1C | 0 | -10 | -6 | -24 | -5 | x | x | x
COc1cc(Cn2c(-c3nonc3N)nc3ccccc32)ccc1C | -3 | -35 | -12 | -60 | 30* | 14 | 15 | 24*
Cc1nn(C)c(C(=O)Nc2ccc(Cn3cccn3)cc2)c1[N+](=O)[O-] | 3 | -11 | 7 | 10 | 25* | 0 | -1 | 0
CCOC(=O)c1c(NC(=O)CSc2nnc(C)s2)sc2c1CCC(CC)C2 (configuration not stated) | 4 | -23 | -8 | -58 | 34* | 10 | 15 | 18*
O=C(CSc1ccc2ccccc2n1)c1ccccc1 | -1 | 2 | 0 | -12 | x | x | x | x
Cc1[nH]c(=O)c(C#N)cc1-c1ccccc1 | 0 | -37 | -12 | -43 | 26* | 15 | 20* | 38*
O=S1(=O)N=C(N(Cc2cccs2)c2ccc(O)cc2)c2ccccc21 | 1 | -11 | -4 | 8 | -1 | x | x | x
Cn1c(COc2nnc(-c3ccc(Cl)cc3)c3ccccc23)nc2ccccc21 | 0 | 13 | -7 | 3 | 39* | 1 | 1 | -1
S=c1[nH]nc(-c2cccc(Br)c2)o1 | 0 | -34 | -3 | -32 | 24* | 13 | 11 | 11
COc1cc(NC2c3ccccc3C(=O)N2Cc2ccc3c(c2)OCO3)cc(OC)c1 (configuration not stated) | 1 | -18 | 4 | -17 | x | x | x | x
O=C(c1cnn2c(C(F)(F)F)cc(-c3ccco3)nc12)N1CCc2ccccc2C1 | -1 | -18 | -3 | -49 | 21* | 11 | 10 | 7
COc1cc(C2C(C#N)=C(N)Oc3cc(O)ccc32)cc(OC)c1OC (configuration not stated) | -1 | 8 | -8 | 6 | -1 | 2 | x | x
O=C(Nc1cccc(Cl)c1)C1C2CCC3C(CCC21)C3(Cl)Cl (configuration not stated) | -1 | 8 | 2 | -13 | 33* | 14 | 5 | 2
CCOC(=O)c1cc2c(=O)n3ccccc3nc2n(CCCOC)c1=NC(=O)c1ccncc1 | 1 | 2 | 6 | 7 | 3 | x | x | x
O=C(Nc1nc(-c2ccc3ccccc3c2)cs1)C1CCN(S(=O)(=O)c2cccs2)CC1 | 0 | 21 | -4 | 22 | -2 | -1 | x | x
O=C(c1cc(-c2cccs2)on1)N1CCN(c2ccccc2)CC1 | -1 | -22 | 1 | -32 | 25* | 13 | 8 | 9
Cc1cccc(-c2nc3ccccc3c(=O)n2NC(=S)N(C)C)c1 | -1 | -2 | -1 | -11 | 1 | 2 | x | x
O=C(O)CC/C(=C\c1ccc(N2CCOCC2)c([N+](=O)[O-])c1)c1nc2ccccc2s1 | 0 | -40 | -10 | -54 | 41* | x | 54* | 79*
O=C1CCc2cc(OCCCCc3nnnn3C3CCCCC3)ccc2N1 | -1 | -21 | -13 | -70 | 43*! | 7 | 26* | 46*
COc1cc(OC)c(C2C(C#N)=C(C)NC(C)=C2C#N)c(C(=O)O)c1 | 0 | -4 | 4 | 14 | x | x | x | x
Cc1onc(-c2c(Cl)cccc2Cl)c1C(=O)ONC(=O)c1ccccc1 | 3 | 1 | 6 | -3 | x | x | x | x
O=C(NN=C1CCCCC1)c1ccccc1OCc1ccc(F)cc1 | 0 | -44 | -7 | -52 | 30* | 5 | -2 | 3
SMILES | S1P4 ag | NPY-Y2 PAM-ag | S1P4 antagonist | NPY-Y1 PAM-ag | NPY Y1 blocker | NPY Y2 blocker | NPY-Y1 ant conf | NPY2 antag ctr
O=C(NC1(C(=O)NC2CCCCC2)CCCCC1)c1ccc2c(c1)OCO2 | 1 | 1 | -14 | 23 | 0 | -1 | x | x
O=C(NCc1ccco1)c1nc(-c2ccc(F)cc2)no1 | -2 | -21 | -3 | -30 | 24* | x | 11 | 9
CCCOc1ccc(-c2nc(OC)c3ccccc3n2)cc1 | 0 | 3 | -19 | -37 | 20* | 3 | 12 | 18*
Cc1ccc(C(=O)NCCc2ccc(S(N)(=O)=O)cc2)cc1[N+](=O)[O-] | 1 | -7 | -15 | -10 | -1 | x | x | x
COc1ccccc1NC(=O)Cc1noc(CSc2nnc(C)n2C)n1 | 3 | 4 | -17 | 10 | -1 | x | x | x
COc1ccccc1NC(=O)c1sc2ncn(Cc3cccc4ccccc34)c(=O)c2c1C | 2 | 7 | -10 | 16 | 0 | 4 | x | x
CSC1=N/C(=C\c2ccccc2Cl)C(=O)N1N(C)C | 1 | -28 | -3 | -5 | x | x | x | x
COc1ccc(C(=O)Nc2cc3c(cc2OC)CCCC3)cc1Br | 0 | -21 | -19 | -78 | 29* | 10 | 9 | 10
COc1ccc(C(=O)n2c(-c3ccco3)nc3ccccc32)cc1 | 0 | -17 | 10 | -30 | 23* | 7 | 8 | 14
CCCOC(=O)C(C)n1c(-c2ccccc2)nc2ccccc2c1=O (configuration not stated) | 0 | -66 | 21 | -58 | 33* | 14 | 13 | 11
CCCC(=O)Nc1sc2c(c1C(=O)Nc1ccccn1)CCCC2 | 0 | 1 | 15 | -2 | 12 | x | x | x
COc1ccc(CCN(Cc2ccccn2)C(=S)Nc2ccccc2Cl)cc1OC | 0 | -3 | -26 | -8 | 28* | x | 18 | 8
COC(=O)c1cc2c(ccn2-c2ccc(F)cc2)n1CC(C)C | 0 | -11 | -1 | -28 | 48* | 10 | 26* | 22*
COc1ccc(/C=C/C(=O)Nc2cc(F)ccc2C)cc1S(=O)(=O)N1CCOCC1 | 0 | -7 | 5 | -1 | 0 | x | x | x
Cc1[nH]c2ccccc2c1/C=N/NC(=O)c1cccc(S(=O)(=O)Nc2ccccc2Cl)c1 | 2 | 12 | 1 | -11 | -2 | 0 | x | x
COc1cccc(Cn2c(-c3nonc3N)nc3ccccc32)c1 | 1 | -16 | 8 | -43 | 26* | 12 | 11 | 14
Cc1ccc(C)c(OCc2n[nH]c(=S)o2)c1 | 0 | -20 | -3 | -33 | x | x | x | x

Screens deposited in PubChem BioAssay by The Scripps Research Institute Molecular Screening Center.
